For 10 compounds, IC50 and Km results are on record in ChEMBL document CHEMBL1145253, “Synthesis and evaluation of 3D templates based on a taxane skeleton to circumvent P-glycoprotein-associated multidrug resistance of cancer” (Bioorg Med Chem Lett, 2005).

The subject of one data set is KB 3-1. Put plainly: Inhibitory concentration against human KB-3-1 cells. The class given is functional, cell-based. Put shortly:
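Cytotoxicity IC50 in two human KB lines: KB-G2, a multidrug-resistant line overexpressing P-glycoprotein (Val-185) and resistant to paclitaxel and vinblastine, and its parental drug-sensitive KB-3-1 line as the control. Both lines came from an outside academic lab.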

For the next data set, the system named is KB-G2. Put plainly: Inhibitory concentration against KB-G2 cells. The following applies: Homo sapiens.
Data set [1] concerns the target ATP-dependent translocase ABCB1 (Homo sapiens, UniProt P08183). Put plainly: Michaelis-Menten constant for human P-glycoprotein expressed in Sf9 cells.

Sequence of ATP-dependent translocase ABCB1 (P08183 whole entry): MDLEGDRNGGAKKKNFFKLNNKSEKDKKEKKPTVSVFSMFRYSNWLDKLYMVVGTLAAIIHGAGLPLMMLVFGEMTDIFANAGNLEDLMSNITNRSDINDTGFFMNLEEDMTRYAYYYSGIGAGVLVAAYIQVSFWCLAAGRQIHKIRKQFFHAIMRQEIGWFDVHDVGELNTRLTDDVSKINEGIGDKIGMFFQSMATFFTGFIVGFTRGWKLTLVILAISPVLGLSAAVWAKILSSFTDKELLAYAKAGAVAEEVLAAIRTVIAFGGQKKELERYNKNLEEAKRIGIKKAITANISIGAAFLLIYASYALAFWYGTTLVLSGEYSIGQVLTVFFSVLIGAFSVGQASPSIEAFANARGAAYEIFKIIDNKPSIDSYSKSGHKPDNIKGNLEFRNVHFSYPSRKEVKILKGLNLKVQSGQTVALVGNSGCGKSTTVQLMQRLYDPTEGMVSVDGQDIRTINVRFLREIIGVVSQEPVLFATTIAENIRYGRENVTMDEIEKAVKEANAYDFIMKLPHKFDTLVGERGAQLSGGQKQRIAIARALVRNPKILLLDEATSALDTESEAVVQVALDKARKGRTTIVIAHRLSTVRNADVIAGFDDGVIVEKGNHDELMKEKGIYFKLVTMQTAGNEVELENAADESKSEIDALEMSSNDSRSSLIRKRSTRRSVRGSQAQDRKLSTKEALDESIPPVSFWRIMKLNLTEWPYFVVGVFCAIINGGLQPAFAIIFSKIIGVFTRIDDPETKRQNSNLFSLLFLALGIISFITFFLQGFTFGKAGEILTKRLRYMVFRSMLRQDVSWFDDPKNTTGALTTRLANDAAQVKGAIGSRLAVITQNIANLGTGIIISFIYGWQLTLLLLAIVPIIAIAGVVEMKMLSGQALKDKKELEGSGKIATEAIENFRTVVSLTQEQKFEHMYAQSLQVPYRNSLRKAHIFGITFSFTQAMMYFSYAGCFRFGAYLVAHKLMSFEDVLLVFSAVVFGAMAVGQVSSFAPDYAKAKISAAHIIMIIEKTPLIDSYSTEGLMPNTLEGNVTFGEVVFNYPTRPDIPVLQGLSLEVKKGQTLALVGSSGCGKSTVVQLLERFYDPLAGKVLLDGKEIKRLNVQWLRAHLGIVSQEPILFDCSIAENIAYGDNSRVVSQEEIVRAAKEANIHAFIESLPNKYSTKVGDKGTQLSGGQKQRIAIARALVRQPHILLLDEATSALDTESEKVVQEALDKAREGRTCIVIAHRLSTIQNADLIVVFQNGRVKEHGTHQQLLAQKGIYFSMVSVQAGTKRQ

What is called IC50 is the midpoint of a concentration-inhibition curve. Lower therefore signals higher potency. Consider `COCOc1cccc2c1[C@@H]1OC(=O)O[C@]13CCC(C)=C(CO2)C3(C)C`, for which the concentration for half-maximal inhibition (IC50) in the data set on KB 3-1 and in the data set with KB-G2 was over 50 µM each time.

As for `COCOc1ccc2c(c1)[C@@H]1OC(=O)O[C@]13CCC(C)=C(CO2)C3(C)C`, the IC50 in the data set on KB 3-1 and in the data set on KB-G2 was over 50 µM throughout.

Take `CC1=C2CC(=O)c3ccccc3[C@@H]3OC(=O)O[C@@]3(CC1)C2(C)C`: the half-inhibitory concentration (IC50) in the data set on KB 3-1 and in the data set on KB-G2 was over 50 µM throughout.

Take `CC1=C2COc3ccccc3[C@@H]3OC(=O)O[C@@]3(CC1)C2(C)C`: the half-maximal inhibitory concentration (IC50) with KB 3-1 and in the data set with KB-G2 was over 50 µM throughout.

Take `CC1=C2COCc3ccccc3[C@@H]3OC(=O)O[C@@]3(CC1)C2(C)C`: the IC50 in the data set on KB 3-1 and in the data set with KB-G2 was over 50 µM throughout.

Turning to `C=C1C2(C)CC[C@]3(OC(=O)O[C@H]3c3c(OCOC)cccc3C2=O)C1(C)C`, the IC50 in the data set with KB 3-1 and with KB-G2 was over 50 µM throughout.

Consider `COCOc1ccc2c(c1)[C@@H]1OC(=O)O[C@]13CCC(C)=C(COC2)C3(C)C`, for which the IC50 with KB 3-1 and in the data set with KB-G2 was over 50 µM throughout.

For the compound `COCOc1ccc2c(c1)[C@@H]1OC(=O)O[C@]13CCC(C)=C(CC2=O)C3(C)C`, the half-inhibitory concentration (IC50) with KB 3-1 and in the data set on KB-G2 was over 50 µM each time.

Broadly, the Km is the substrate concentration at which the rate is half of its maximum. Take `COc1ccc(CCN(C)CCCC(C#N)(c2ccc(OC)c(OC)c2)C(C)C)cc1OC` (stereo not given): the Km in data set [1] came to 2 µM.

Consider `CC(=O)O[C@H]1C(=O)[C@@]2(C)[C@H]([C@H](OC(=O)c3ccccc3)[C@]3(O)C[C@H](OC(=O)[C@H](O)[C@@H](NC(=O)c4ccccc4)c4ccccc4)C(C)=C1C3(C)C)[C@]1(OC(C)=O)CO[C@@H]1C[C@@H]2O` [PACLITAXEL], for which the Km in data set [1] is 0.7 µM. Moreover, the IC50 came to 0.0021 µM in the data set with KB 3-1 and 0.6 µM with KB-G2.
